Paper PMC9973464 (Haematologica, 2022)
Values joined by “and” are separate entries in the source; they are usually repeats but may differ in a detail not shown here. Equal entries are not always repeated.

Legend:
R/R AML patients = conditions: cited from earlier work
human platelets = assay: In vitro platelet aggregation assay in platelet rich plasma; format: cell-based
rats = assay: Pre-clinical toxicology study, daily oral gavage, rats; format: in vivo; conditions: daily oral gavage for 14 days to 3 months
FLT3 isoforms = conditions: evaluation of additional kinases; cited from earlier work
patients with R/R AML [1] = assay: Phase Ib trial: response and antileukemic activity; format: in vivo, human
Procedure, shortened: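 Multicenter, open-label phase Ib dose escalation (3+3) of oral single agent given QD or BID in 28-day cycles until progression or unacceptable toxicity. Started at 60 mg QD with 20 mg increments. Response was judged by Revised IWG AML criteria, with modifications.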

FLT3 = target: T1, FLT3 (Homo sapiens, UniProt P36888); assay: Plasma inhibitory activity; format: cell-based
T1 sequence (P36888 610-943 limits assumed): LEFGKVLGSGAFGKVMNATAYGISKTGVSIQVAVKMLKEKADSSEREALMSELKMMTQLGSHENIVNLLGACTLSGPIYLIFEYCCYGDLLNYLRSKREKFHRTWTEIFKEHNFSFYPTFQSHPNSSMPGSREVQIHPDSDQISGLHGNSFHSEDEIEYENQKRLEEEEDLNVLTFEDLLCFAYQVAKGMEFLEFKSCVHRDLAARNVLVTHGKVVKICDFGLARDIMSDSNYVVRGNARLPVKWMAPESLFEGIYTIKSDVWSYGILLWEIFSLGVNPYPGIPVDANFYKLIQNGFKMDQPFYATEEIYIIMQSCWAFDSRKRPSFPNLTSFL
Procedure, shortened: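 Steady-state trough plasma was drawn before dosing on Cycle 1 day 15. An FLT3-ITD-expressing AML cell line was incubated in this plasma. FLT3 phosphorylation was quantified against baseline plasma and reported as % of baseline. Drug level in the same sample was measured by mass spectrometry. Reference curve: normal donor plasma spiked with test compound, Molm-14 cells 1 h, immunoblot for pFLT3.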

dogs = assay: Pre-clinical toxicology study, daily oral gavage, dogs; format: in vivo; conditions: daily oral gavage for 14 days to 3 months
lymphoma patients = conditions: target SYK; cited from earlier work
patients with R/R AML [2] = assay: Phase Ib dose-escalation trial of oral mivavotinib: safety, DLT, MTD/RP2D; format: in vivo, human
[3] = Phase Ib trial: plasma pharmacokinetics; format: in vivo, human

CCc1nc(C(N)=O)c(Nc2ccc(N3CCC(N4CCN(C)CC4)CC3)c(OC)c2)nc1NC1CCOCC1 [gilteritinib]
median time to achieve best response (R/R AML patients): 48 days

Cn1cc(-c2nc(N[C@@H]3CCCC[C@@H]3N)c(F)c3c2C(=O)NC3)cn1 [mivavotinib]
effect on platelet aggregation caused by adenosine diphosphate (human platelets): prevented aggregation
effect on platelet aggregation caused by collagen (human platelets; 1.07 µM mivavotinib): prevented aggregation
inhibition of platelet aggregation (human platelets; 0.107 mM mivavotinib): not observed
effect on platelet aggregation caused by collagen (human platelets; 10.7 mM mivavotinib, collagen (2 mg/mL)): prevented aggregation
dose at which GI mucosal hemorrhage was present (rats): ≥ 30 mg/kg
activity against FLT3 isoforms (FLT3 isoforms): 1.6 to 7.6 ng/mL
reduction in marrow blast percentage, range (patients with R/R AML [1]; 13 patients with FLT3 mutations): 22.5-98.6%
patients with PD (patients with R/R AML [1]; 33 response-evaluable patients): 5
patients with clinical benefit despite PD (patients with R/R AML [1]; 33 response-evaluable patients): 4
patients with stable disease (patients with R/R AML [1]; 33 response-evaluable patients): 19
complete responses (4 with incomplete count recovery) (patients with R/R AML [1]; 43 patients enrolled): 5
patients with a ≥50% reduction in peripheral blast count from baseline (patients with R/R AML [1]; BID dosing): 9 of 12
patients with a ≥50% reduction in peripheral blast count from baseline (patients with R/R AML [1]; QD dosing): 12 of 21
patients with a ≥50% reduction in peripheral blast count from baseline (patients with R/R AML [1]; across all dose levels): 21 of 33
objective responses with incomplete count recovery (CRi) (patients with R/R AML [1]; of 19 patients with FLT3 mutations treated at 120, 140, or 160 mg QD or BID): 3
in vivo FLT3 inhibition by PIA, comparison of dose levels (FLT3; 80 mg BID, trough plasma): most effective FLT3 inhibition
consistent or sustained 90% FLT3 inhibition (FLT3; 140 mg QD or 60 mg BID): neither selected RP2D, 140 mg QD or 60 mg BID, achieved a consistent or sustained 90% FLT3 inhibition
FLT3 inhibition (FLT3; 140 mg QD, by Cycle 1 day 15, initial evidence): at least 90%
dose at which GI mucosal hemorrhage was dose limiting (dogs): ≥ 10 mg/kg
dose at which GI mucosal hemorrhage was present (dogs): ≥ 3 mg/kg
dose identified for expansion (lymphoma patients): 100 mg QD
DLT (patients with R/R AML [2]; 60 mg BID, 8 patients): No episodes of DLT were observed
drug-related SAE gastric hemorrhage (patients with R/R AML [2]; 3 patients, who received 80 mg BID): 7%
maximum tolerated dose (MTD), BID dosing regimen (patients with R/R AML [2]; BID dosing regimen): 60 mg BID
recommended phase II dose (RP2D) (patients with R/R AML [2]; QD dosing regimen): 140 mg QD
maximum tolerated dose (MTD), QD dosing regimen (patients with R/R AML [2]; QD dosing up to 160 mg QD, per protocol): not reached
on-study deaths (patients with R/R AML [2]; after informed consent and ≤28 days after last dose): 26
patients with ≥1 TEAE assessed by the investigator as related to mivavotinib (patients with R/R AML [2]; all 43 patients): 84%
intracranial bleeding considered grade ≥3 (patients with R/R AML [2]; all doses): 4 patients
patients with GI tract bleeding considered grade ≥3 (patients with R/R AML [2]; all doses): 7 patients
patients with GI-related or central nervous system-related bleeding event leading to study discontinuation (patients with R/R AML [2]; all doses): 9 patients
patients with bleeding involving the GI tract (patients with R/R AML [2]; all doses): Thirteen
patients with intracranial bleeding (patients with R/R AML [2]; all doses): Seven
patients who discontinued mivavotinib due to a TEAE (patients with R/R AML [2]; all patients): 67%
patients with drug-related SAE (patients with R/R AML [2]; all patients): 28%
bleeding events leading to discontinuation considered related to mivavotinib (patients with R/R AML [2]; of 9 patients): 5
fatal grade ≥3 bleeding events (patients with R/R AML [2]; of eleven patients with grade ≥3 bleeding events): 2
median day of occurrence of all bleeding events (patients with R/R AML [2]; range -1 to 262): 22 days
dose proportionality of plasma exposure ([3]; dose ranges studied, 60-160 mg QD or 60-80 mg BID): generally dose proportional
Cmax ([3]; human, plasma, oral, 140 mg): 574 ng/mL and 1.07 µM
Tmax ([3]; human, plasma, po): 1 to 3 h
